Measurements taken from ChEMBL document CHEMBL2417545, “6-methoxy-7-benzofuranoxy and 6-methoxy-7-indolyloxy analogues of 2-[2-(2,6-Dimethoxyphenoxy)ethyl]aminomethyl-1,4-benzodioxane (WB4101):1 discovery of a potent and selective α1D-adrenoceptor antagonist” (J Med Chem, 2013).

How the values were obtained:
[1] = biological target: T1, Alpha-1D adrenergic receptor (Rattus norvegicus, UniProt P23944); experiment: Antagonist activity at alpha-1D adrenoreceptor in Sprague-Dawley rat thoracic aorta assessed as inhibition of noradrenaline-induced tissue contraction after 30 mins by Schild plot analysis; conditions: read-out: pA2 (converted)
T1 sequence (P23944 whole entry): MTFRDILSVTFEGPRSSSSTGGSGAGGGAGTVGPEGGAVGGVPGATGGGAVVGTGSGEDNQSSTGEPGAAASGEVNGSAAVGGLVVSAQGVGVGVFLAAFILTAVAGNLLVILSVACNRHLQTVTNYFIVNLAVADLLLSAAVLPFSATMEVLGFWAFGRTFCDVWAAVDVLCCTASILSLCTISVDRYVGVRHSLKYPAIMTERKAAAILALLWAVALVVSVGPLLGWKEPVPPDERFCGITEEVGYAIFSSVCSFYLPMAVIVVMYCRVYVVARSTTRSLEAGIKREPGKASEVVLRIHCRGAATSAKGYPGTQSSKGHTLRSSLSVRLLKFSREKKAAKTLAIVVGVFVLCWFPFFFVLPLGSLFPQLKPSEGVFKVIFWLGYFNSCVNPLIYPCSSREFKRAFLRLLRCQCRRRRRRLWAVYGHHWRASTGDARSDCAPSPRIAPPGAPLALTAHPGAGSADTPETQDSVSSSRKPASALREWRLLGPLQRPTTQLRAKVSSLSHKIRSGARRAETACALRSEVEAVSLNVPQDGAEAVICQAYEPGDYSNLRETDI
In short: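 Endothelium-denuded helicoid aortic strips, about 1.5 cm, with denudation confirmed by absent acetylcholine relaxation. Strips were equilibrated ≥1 h at 1 g tension and cumulative (−)-noradrenaline curves recorded, the first two discarded and the third taken as control; a fourth followed 30 min antagonist equilibration. pA₂ from Schild plot, 3−5 repeats per concentration.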

Rattus norvegicus [2] = species: Rattus norvegicus; experiment: Selectivity ratio of Ki for alpha-1D adrenoreceptor in Sprague-Dawley rat thoracic aorta to Ki for alpha-1A adrenoreceptor in Sprague-Dawley rat prostatic vas deferens; type: tissue-based
[3] = biological target: T2, Alpha-1B adrenergic receptor (Homo sapiens, UniProt P35368); experiment: Displacement of [3H]prazosin from human alpha-1B adrenoreceptor expressed in CHO cells after 30 mins; type: cell-based
T2 sequence (P35368 whole entry): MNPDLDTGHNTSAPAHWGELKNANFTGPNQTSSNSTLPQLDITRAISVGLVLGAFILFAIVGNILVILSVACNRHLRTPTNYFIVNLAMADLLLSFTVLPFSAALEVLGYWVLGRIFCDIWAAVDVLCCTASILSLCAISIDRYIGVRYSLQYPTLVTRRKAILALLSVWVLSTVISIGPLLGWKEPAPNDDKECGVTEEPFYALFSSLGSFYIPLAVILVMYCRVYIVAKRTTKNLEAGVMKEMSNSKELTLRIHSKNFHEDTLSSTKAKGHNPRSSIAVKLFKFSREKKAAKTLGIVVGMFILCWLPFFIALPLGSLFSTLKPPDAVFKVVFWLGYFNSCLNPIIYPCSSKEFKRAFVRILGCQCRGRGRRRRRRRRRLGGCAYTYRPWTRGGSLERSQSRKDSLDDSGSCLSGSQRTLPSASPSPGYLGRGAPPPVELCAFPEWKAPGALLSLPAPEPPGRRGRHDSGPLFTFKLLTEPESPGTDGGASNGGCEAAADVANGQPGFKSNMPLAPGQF
In short: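 Membranes from CHO cells expressing each α₁-AR subtype, incubated 30 min at 25 °C in 50 mM Tris HCl pH 7.7 with 10 μM pargyline and 0.1% ascorbic acid, plus 0.5 nM [³H]prazosin and varying test compound concentrations. Nonspecific binding was defined with 1 μM prazosin.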

Rattus norvegicus [4] = species: Rattus norvegicus; experiment: Selectivity ratio of Ki for alpha-1D adrenoreceptor in Sprague-Dawley rat thoracic aorta to Ki for alpha-1A adrenoreceptor in Sprague-Dawley rat prostate; type: tissue-based
Rattus norvegicus [5] = species: Rattus norvegicus; experiment: Selectivity ratio of Ki for alpha-1D adrenoreceptor in Sprague-Dawley rat thoracic aorta to Ki for alpha-1B adrenoreceptor in Sprague-Dawley rat spleen; type: tissue-based

| Kb [1] | Ki [3] | SMILES | Ratio Ki (Rattus norvegicus [2]) | Ratio Ki (Rattus norvegicus [4]) | Ratio Ki (Rattus norvegicus [5]) |
| --- | --- | --- | --- | --- | --- |
| 0.263 nM | 21.9 nM | COc1ccc2c(c1OCCNC[C@H]1COc3ccccc3O1)OCC2.Cl | 129 | 50 | 12 |
| 2.4 nM | 35.5 nM | COc1ccc2c(c1OCCNC[C@H]1COc3ccccc3O1)NCC2.Cl.Cl |  |  |  |
| 0.977 nM | 28.8 nM | COc1ccc2ccoc2c1OCCNC[C@H]1COc2ccccc2O1.Cl | 6 |  | 2 |
| 3.02 nM | 490 nM | COc1ccc2cc[nH]c2c1OCCNC[C@H]1COc2ccccc2O1 |  |  |  |
